Source: PubChem
Kir21 inh: Kir2.1 (mouse) channel inhibition | HEK293-Kir2.1, FluxOR thallium flux fluorescence; active compounds read low | P35561 | 310,000 tested, 0.85% active | AID 1672 | B-score at 10 µM;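 active = fluorescence ratio B-score at or below minus 3 SD of library scores, with starting-brightness B-score within 2 SD, cut at about -4.2 in these data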;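 note: channel flux triggered by added potassium and thallium sulfate stimulus; B-score of peak minus minimum fluorescence over baseline after thallium stimulus; more negative B-score means stronger Kir2.1 block with less thallium influx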
Target sequence (P35561 whole entry, looked up): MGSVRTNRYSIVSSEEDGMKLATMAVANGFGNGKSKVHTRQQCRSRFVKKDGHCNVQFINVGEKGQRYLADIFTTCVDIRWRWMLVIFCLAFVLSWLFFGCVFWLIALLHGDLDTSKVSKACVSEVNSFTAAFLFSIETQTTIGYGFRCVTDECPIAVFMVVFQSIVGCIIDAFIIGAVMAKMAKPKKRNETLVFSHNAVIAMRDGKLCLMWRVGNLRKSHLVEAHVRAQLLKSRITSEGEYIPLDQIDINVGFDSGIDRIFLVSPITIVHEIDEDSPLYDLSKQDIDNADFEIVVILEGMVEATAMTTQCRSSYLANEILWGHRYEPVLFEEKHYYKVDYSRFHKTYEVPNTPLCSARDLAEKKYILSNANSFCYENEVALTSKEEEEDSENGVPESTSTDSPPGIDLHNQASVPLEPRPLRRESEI
SR-BI DiI-HDL act: enhances SR-BI lipid uptake from DiI-HDL; CHO ldlA[mSR-BI] cells, DiI-HDL uptake fluorescence, 3 h; 100 = double the neutral-control signal; activation, % at 12.5 µM; 320,000 tested, 0.096% active; AID 504775;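 active = mean replicate activation of at least 60% and every replicate at or above 60%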;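 note: 0% = median plate neutral-control signal and 100% = twice that signal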
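system = CHO ldlA[mSR-BI] cells, LDL receptor-null, SR-BI overexpressing | medium = Ham's F12 with 0.5% BSA, HEPES 25 mM, pH 7.4 | probe or stimulus = DiI-HDL 10 µg/mL | compound dosing = single-point compound dose | incubation = compound exposure 3 h, 37 °C | technique = DiI fluorescence, bottom read | read-out = cell-associated DiI fluorescence as measure of HDL uptake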
ANO1 block: blocks the mouse calcium-activated chloride channel TMEM16A | Q8BHY3 | HEK293 TMEM16A/YFP iodide influx fluorescence, ionomycin | normalized B-score (activity score, 25-100; higher = stronger inhibition) at 10 µM | 310,000 tested, 1.2% active | AID 588511;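 active = ratio plate-corrected score three or more library SD toward inhibition, starting fluorescence score within five deviations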;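 note: score derived from kinetic fluorescence span divided by baseline fluorescence per well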
SR-BI HDL uptake: mouse SR-BI HDL lipid transfer inhibition; Q61009; ldlA[mSR-BI] CHO cells, DiI-HDL uptake fluorescence, 3 h; inhibition, % at 12.5 µM; 320,000 tested, 0.96% active; AID 488896;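 active = mean replicate inhibition of at least 70% and a set share of replicates each scoring 70 or more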;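 note: 0% = median of neutral control wells and 100% = median of positive control wells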
TMEM16A act: mouse TMEM16A channel activation, primary screen. Q8BHY3. HEK293 TMEM16A/YFP-H148Q/I152L, iodide quench fluorescence; active compounds read low. B-score at 10 µM. 340,000 tested, 0.3% active. AID 623877;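 active = fluorescence-ratio B-score plate-corrected deviation score at least 3 library SD below zero, with starting fluorescence score within 5 deviations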;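 note: channel opened by trigger with iodide after compound preincubation; score built on the fluorescence ratio of max minus min over baseline; more negative score means more quench and so TMEM16A activation or potentiation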
DNA FID counter: fluorescent intercalator displacement, NS3 helicase counter-screen. DNA fluorescent intercalator displacement, fluorescence. inhibition, % at 7.9 µM. 290,000 tested, 0.17% active; in the data active = inhibition above about 37%;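 note: 0% = vehicle and 100% = reference compound; higher means more ethidium bromide displaced from hairpin DNA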
TMEM16A reconf: reconfirmed blocker of mouse TMEM16A calcium-activated chloride channel; shares compounds with ANO1 block; HEK293 TMEM16A/YFP-H148Q, iodide quench fluorescence; ionomycin added to raise cell calcium; inhibition, % at 10 µM; 2,300 tested, 39% active;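 active = mean duplicate percent inhibition, scaled so buffer wells are 0 and the reference blocker 100, over three buffer SD above buffer mean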
TMEM16A Ca cntr: alters calcium mobilization in TMEM16A HEK293 cells, counter-screen; calcium response (% of ionomycin), % at 10 µM; shares compounds with ANO1 block; 2,300 tested, 2% active; AID 652231; TMEM16A/YFP HEK293, Fluo4 calcium mobilization;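 active = duplicate-averaged calcium signal over 20% of the ionomycin maximum, relative to buffer baseline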;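 note: each well's signal is peak minus trough fluorescence divided by its pre-addition baseline; 0% = buffer wells and 100% = ionomycin wells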
Parental YFP cnt: counter-screen for TMEM16A inhibitors: effect in parental YFP-HEK293 cells; 2,300 tested, under 10 active; AID 652233; shares compounds with ANO1 block; iodide YFP quench, ionomycin; YFP ratio F(max-min)/F0 at 10 µM;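 active = yellow fluorescent protein signal ratio exceeding the buffer control mean by over 5 SD of those controls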;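 note: ratio is mean of duplicate wells from kinetic YFP trace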
ClC-1 rat inh: rat ClC-1 inhibition, TMEM16A specificity screen; shares compounds with ANO1 block; CHO ClC-1-YFP, iodide influx fluorescence quench; iodide control reads 0, buffer control 100; ratio percent, % at 10 µM; 2,300 tested, under 10 active;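 active = duplicate-mean ratio percent above the mean of iodide-only control wells, which defines zero, plus 5 of their SD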;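 note: higher percent means stronger block of ClC-1 iodide influx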
* hit, by the source's call; i = inactive; . = no result given. Hits are enriched below; roughly 3% of the tested compounds scored in any of these assays.

SMILES	Kir21 inh	SR-BI DiI-HDL act	ANO1 block	SR-BI HDL uptake	TMEM16A act	DNA FID counter	TMEM16A reconf	TMEM16A Ca cntr	Parental YFP cnt	ClC-1 rat inh
CCOC(=O)N1CCN(C(=O)c2cn(CC)c3ccc(S(=O)(=O)N(C)C4CCCCC4)cc3c2=O)CC1	0.81	15.1	i	-15.1	i	-57.9	.	.	.	.
Cc1ccc(NS(=O)(=O)c2cccc(C(=O)Nc3cc(C)on3)c2)cc1	-0.29	-13.1	25*	13.1	-5.28*	-10.4	i	i	-1.07	-12.5
COc1ccc(C(=O)N/N=C/c2ccc(N(C)c3ccccc3)cc2)cc1	2.45	.	25*	.	i	.	i	i	-1.08	2.5
Cc1cccc(NC(=O)Cn2ccn(-c3ccc4c(c3)OCCO4)c(=O)c2=O)c1	1.83	11.4	i	-11.4	i	.	.	.	.	.
O=C(NCc1ccncc1)c1nc(-c2ccc(C(F)(F)F)cc2)no1	1.45	20.3	25*	-20.3	i	0.8	18.5%*	i	-0.832	-1.0
Cc1ccccc1Nc1ccc2nonc2c1[N+](=O)[O-]	0.02	-0.1	i	0.1	i	2.8	.	.	.	.
O=S(=O)(NC1CCCCC1Nc1ccc(Cl)cc1)c1ccccc1 (stereo unspecified)	0.18	-31.6	25*	31.6	i	-5.2	i	i	-1.1	-9.5
COc1ccc(CN(C)C(=O)c2ccc(COc3ccccc3)cc2)c(OC)c1	-0.11	.	25*	.	i	-41.8	i	i	-1.13	-5.0
CCCCCc1cc(O)c2c(C)cc(=O)oc2c1	-0.48	-22.7	100*	22.8	i	5.6	16.5%*	i	-0.971	-7.5
COc1ccc(NC(=O)c2cc(-c3cc(C)cc(C)c3O)n[nH]2)cc1Cl	1.55	-46.0	100*	46.0	i	-3.6	i	i	-1.09	1.0
CCc1cc(C(=O)COc2ccc(F)cc2)c(O)cc1O	-0.02	-1.5	100*	1.5	i	-4.0	20.5%*	i	-0.795	-4.5
O=C(NCc1ccccc1C(F)(F)F)C1CC(O)CN1C(=O)Nc1ccccc1 (stereo unspecified)	-0.63	14.4	i	-14.4	i	-1.9	i	i	-0.847	-8.5
CCCCOc1ccc(C(=O)N2CC(C)OC(C)C2)cc1 (stereo unspecified)	1.57	-7.9	i	7.9	i	-22.5	i	i	-1.04	-5.0
COc1cccc(/C=C2\CCC(C3CCCC3)C2=O)c1OC (stereo unspecified)	1.31	-5.0	25*	5.0	i	-33.1	18.0%*	i	-0.981	-8.0
COCCNC(=O)C(c1ccc(F)cc1)N(CCOC)C(=O)CCC(=O)Nc1ccccn1 (stereo unspecified)	-1.08	13.0	i	-13.0	i	-25.3	.	.	.	.
COc1ccc(-n2c(=O)cc(N3CCN(c4ccccc4F)CC3)[nH]c2=O)cc1	.	5.8	25*	-5.7	i	-16.0	i	i	-1	-5.5
COc1ccc(CCC(=O)NCCOc2ccccc2Cl)cc1	-0.51	-7.2	i	7.2	i	.	.	.	.	.
CCCC(=O)Nc1ccc2c(c1)nc1n2CCN(CCOC)C1	1.22	3.4	i	-3.4	i	-7.2	.	.	.	.
COc1ccc(C(=O)NCCCc2ccccc2)cc1OC	-0.28	-4.2	i	4.2	i	-18.6	.	.	.	.
O=C(OCCN1CCN(c2ncc(C(F)(F)F)cc2Cl)CC1)c1ccc(Cl)cc1	-1.51	29.4	100*	-29.4	i	-3.3	i	i	-1.1	-6.5
O=C(CSc1nccc(=O)[nH]1)NCc1ccc(Cl)cc1	0.71	11.8	i	-11.8	i	-0.2	.	.	.	.
Cc1oc2c(c(C)cc3oc(=O)c(CC(=O)NCCCO)c(C)c32)c1C	0.97	-0.2	i	0.2	i	-35.4	i	i	-1.04	-2.5
